Experimental data published in ChEMBL document CHEMBL2401702, “A class of sulfonamides with strong inhibitory action against the α-carbonic anhydrase from Trypanosoma cruzi” (J Med Chem, 2013).
Activity calls are given as the source filed them. The calls are words filed in the database; no cut-off is given here.

How the values were obtained:
Carbonic anhydrase 2 = Carbonic anhydrase 2 (Homo sapiens, UniProt P00918); test: Inhibition of human carbonic anhydrase 2 preincubated for 15 mins to 6 hrs by CO2 hydration stopped-flow assay
[1] = Inhibition of Trypanosoma cruzi carbonic anhydrase preincubated for 15 mins to 6 hrs by CO2 hydration stopped-flow assay
How it was run: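 Recombinant TcCA prepared in-house. Stopped-flow CO2 hydration assay with 0.2 mM phenol red read at 557 nm, in 20 mM HEPES pH 7.5 with 20 mM Na2SO4, at 20 °C. CO2 1.7–17 mM. Initial rates taken over 10–100 s and uncatalyzed rates subtracted. Inhibitor diluted down to 0.01 nM and preincubated with enzyme 15 min at room temperature or 6 h at 4 °C. KI by nonlinear least squares, mean of ≥3 determinations.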

Carbonic anhydrase 1 = Carbonic anhydrase 1 (Homo sapiens, UniProt P00915); test: Inhibition of human carbonic anhydrase 1 preincubated for 15 mins to 6 hrs by CO2 hydration stopped-flow assay
Chain of Carbonic anhydrase 1 (P00915 whole entry): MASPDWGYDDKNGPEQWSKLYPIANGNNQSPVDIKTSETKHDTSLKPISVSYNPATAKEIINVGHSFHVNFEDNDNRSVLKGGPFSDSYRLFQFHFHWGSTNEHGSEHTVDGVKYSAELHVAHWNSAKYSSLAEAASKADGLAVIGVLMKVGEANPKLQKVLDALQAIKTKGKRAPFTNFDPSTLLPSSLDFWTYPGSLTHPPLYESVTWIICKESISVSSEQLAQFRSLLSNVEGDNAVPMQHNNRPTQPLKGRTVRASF

Trypanosoma cruzi = test: Antitrypanosomal activity against Trypanosoma cruzi epimastigotes at 64 to 256 uM by ELISA; assay type: functional, organism-based
How it was run: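 Resazurin viability assay on log-phase T. cruzi epimastigotes (strains DM28 and Y). Cultures seeded 24 h at 28 °C, plated and incubated a further 48 h at 28 °C. Resazurin added, incubation 1–6 h, then dual-wavelength absorbance at 490 and 595 nm with background subtracted. Compounds tested at 256, 128 and 64 μM. Benznidazole as reference. Three experiments, each in triplicate.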

Structure (SMILES) | Ki [1] | other results
NS(=O)(=O)c1ccc(CCNC(=O)Cc2ccc(Cl)cc2)cc1 | 11.8 nM | Ki (Carbonic anhydrase 2): 6.4 nM; Ki (Carbonic anhydrase 1): 9.7 nM
NS(=O)(=O)c1ccc(CNC(=O)Cc2ccccc2Br)cc1 | 9 nM | 
COc1ccc(CC(=O)Nc2ccc(S(N)(=O)=O)cc2)cc1 | 8 nM | 
NS(=O)(=O)c1ccc(NC(=O)Cc2ccc(F)cc2)c(Br)c1 | 9 nM | 
NS(=O)(=O)c1ccc(CNC(=O)Cc2ccc(Cl)cc2)cc1 | 12.5 nM | 
NS(=O)(=O)c1ccc(NC(=O)Cc2ccccc2Br)c(Br)c1 | 10.9 nM | 
NS(=O)(=O)c1ccc(NC(=O)Cc2ccccc2Br)cc1 | 8.9 nM | 
COc1ccc(CC(=O)Nc2ccc(S(N)(=O)=O)cc2Cl)cc1 | 7.9 nM | 
NS(=O)(=O)c1ccc(NC(=O)Cc2ccc(F)cc2)cc1 | 8.5 nM | 
NS(=O)(=O)c1ccc(NC(=O)Cc2ccc(F)cc2)c(F)c1 | 8.3 nM | 
NS(=O)(=O)c1ccc(CCNC(=O)Cc2ccc(F)cc2)cc1 | 9.1 nM | 

More lines, main results first:

Ki [1] | Structure (SMILES) | other results
4.1 nM | COc1ccc(CC(=O)Nc2ccc(S(N)(=O)=O)cc2F)cc1 | 
7.1 nM | NS(=O)(=O)c1ccc(NC(=O)Cc2ccc(Cl)cc2)c(Br)c1 | 
7.6 nM | NS(=O)(=O)c1nnc(NC(=O)Cc2ccc(F)cc2)s1 | 
7.5 nM | COc1ccc(CC(=O)NCCc2ccc(S(N)(=O)=O)cc2)cc1 | Ki (Carbonic anhydrase 2): 0.81 nM; Ki (Carbonic anhydrase 1): 3.7 nM
3.3 nM | NS(=O)(=O)c1ccc(CCNC(=O)Cc2ccccc2Br)cc1 | Activity (Trypanosoma cruzi): inactive
0.51 nM | COc1ccc(CC(=O)Nc2nnc(S(N)(=O)=O)s2)cc1 | Activity (Trypanosoma cruzi): inactive
7.4 nM | COc1ccc(CC(=O)NCc2ccc(S(N)(=O)=O)cc2)cc1 | 
1.6 nM | NS(=O)(=O)c1ccc(NC(=O)Cc2ccccc2Br)c(F)c1 | Activity (Trypanosoma cruzi): inactive
0.95 nM | NS(=O)(=O)c1nnc(NC(=O)Cc2ccc(Cl)cc2)s1 | Activity (Trypanosoma cruzi): inactive
0.83 nM | NS(=O)(=O)c1nnc(NC(=O)Cc2ccccc2Br)s1 | 
2.7 nM | NS(=O)(=O)c1ccc(NC(=O)Cc2ccc(Cl)cc2)cc1 | 
7 nM | NS(=O)(=O)c1ccc(NC(=O)Cc2ccc(F)cc2)c(Cl)c1 | 
7.2 nM | COc1ccc(CC(=O)Nc2ccc(S(N)(=O)=O)cc2Br)cc1 | 
3.7 nM | NS(=O)(=O)c1ccc(CNC(=O)Cc2ccc(F)cc2)cc1 | 
1.2 nM | NS(=O)(=O)c1ccc(NC(=O)Cc2ccc(Cl)cc2)c(F)c1 | Activity (Trypanosoma cruzi): inactive
7.8 nM | NS(=O)(=O)c1ccc(NC(=O)Cc2ccccc2Br)c(Cl)c1 | 
7.7 nM | NS(=O)(=O)c1ccc(NC(=O)Cc2ccc(Cl)cc2)c(Cl)c1 | 
